# Screens (PubChem)
# An excerpt weighted towards active compounds, which were near 2.1% of everything screened.
# Runt-SMMHC FRET: inhibitors of RUNX1 Runt–CBFb-SMMHC binding, primary screen, biochemical, FRET, Cerulean-Runt, Venus-CBFb-SMMHC, uHTS. Runt-related transcription factor 1 (Homo sapiens) + Core-binding factor subunit beta …. hit rate 0.74% among 220,000. inhibition, % at 20 µM. Cerulean-Runt/Venus-CBFb-SMMHC FRET ratio 530/480, 1 h. AID 1434, 2008;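 active = mean inhibition across duplicate retests at 20 µM reaching about 50%, limit read from the data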;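 note: 0% = DMSO wells and 100% = wells with excess untagged CBFb-SMMHC; inhibitors lower the FRET ratio by blocking Runt binding to CBFb-SMMHC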
# proKLK7 act: proKLK7 zymogen activators, primary screen, biochemical, fluorescence intensity | Kallikrein-7 (Homo sapiens), P49862 | purified proKLK7, EDANS-DABCYL substrate fluorescence; 100% is mature enzyme control, 0% vehicle | activation, % at 7 µM | hit rate 0.9% among 370,000 | AID 652039, 2013;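 active = activation above the mean of all tested compounds plus 3 SD, computed per campaign excluding outliers beyond control limits, cut at about 13% in these data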
# Target sequence (P49862 whole entry, looked up): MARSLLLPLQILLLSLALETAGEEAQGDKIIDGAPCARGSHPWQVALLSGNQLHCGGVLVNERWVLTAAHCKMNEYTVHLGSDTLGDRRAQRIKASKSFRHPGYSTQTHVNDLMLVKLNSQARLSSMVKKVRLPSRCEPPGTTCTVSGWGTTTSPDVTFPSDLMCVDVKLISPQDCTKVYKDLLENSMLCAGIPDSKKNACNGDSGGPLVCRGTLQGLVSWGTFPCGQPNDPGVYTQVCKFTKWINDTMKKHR
# Runt-CBFb FRET: inhibitors of RUNX1 Runt–CBFb binding, primary screen, biochemical, FRET, Cerulean-Runt, Venus-CBFb, uHTS | AID 1496, 2009 | Cerulean-Runt/Venus-CBFb FRET ratio 530/480, 1 h | hit rate 0.46% among 220,000 | Runt-related transcription factor 1 (Homo sapiens) + Core-binding factor subunit beta … | inhibition, % at 20 µM;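 active = inhibition over about 50% at 20 µM in the single-dose screen, limit read from the data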;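 note: 0% = DMSO wells and 100% = excess unlabeled CBFb competitor control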
#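 test system = Cerulean-tagged RUNX1 Runt domain (FRET donor) fusion protein | reagent = Venus-CBFb binding partner, 100 nM | incubation = protein complex preformed 1 h, compound exposure 1 h, room temperature, dark | detection = FRET fluorescence | read-out basis = loss of energy transfer signal | controls = 5 µM unlabeled CBFb as full-inhibition high control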
# MEX-5 binding: MEX-5 zinc finger RNA-binding disruptors – biochemical, C. elegans, fluorescence polarization, MLPCN library, primary screen; Zinc finger protein mex-5 (Caenorhabditis elegans), Q9XUB2; MEX-5/FITC-TCR2 RNA binding; stronger effect = lower value; activity score (negative = inhibition of binding), % at 10 µM; hit rate 0.38% among 300,000; AID 1832, 2009;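 active = inhibition past about -25% in most replicates, and total fluorescence under double the plate's negative control median, limit read from the data; inconclusive = replicates evenly split on the limit, or fluorescence at least double controls; inactive = too little inhibition in most replicates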;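 note: 0% = DMSO and -100% = 5 µM competing unlabeled TCR2 RNA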
# RanGTP-Imp inh: inhibitors of RanGTP-importin-beta interaction, primary screen, biochemical, FRET, CFP-Ran, YFP-importin-beta, homogeneous; Ran GTPase (GTP-bound) - importin-beta complex; cell-free CFP-Ran/YFP-importin-beta FRET ratio; inhibition, % (no concentration beside the values); hit rate 1.1% among 300,000; AID 2216, 2009;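 active = more than half of the replicate wells show a fall in the fluorescence ratio signal beyond about 16%, limit read from the data, passing the limit was not always enough; inconclusive = exactly half of the replicate wells pass the set limit; inactive = fewer than half of replicates pass the limit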;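 note: 0% = DMSO wells and 100% = Ran loaded with GDP instead of GTP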
# Starred values were filed as active, the others as inactive; ? = inconclusive; / = not tested or not shown.
SMILES,Runt-SMMHC FRET,proKLK7 act,Runt-CBFb FRET,MEX-5 binding,RanGTP-Imp inh
N#CCC(=O)N/N=C/c1ccc(N2N=C(c3ccccc3)CC2c2ccccc2)cc1 (configuration not stated),/,-44,/,-6,99*
CC(C)[C@H](NC(=O)C1CCCC1)C(=O)N1CCC[C@H]1C(=O)NCc1ccccc1,/,0,/,/,/
COC(=O)C1CCN(c2cc(=O)n(Cc3ccc(F)cc3)c(=O)[nH]2)CC1,-3,0,-1,-1,59*
COc1ccc(-n2nnnc2C2c3ccccc3C(=O)N2C2CCN(Cc3ccccc3)CC2)cc1 (configuration not stated),/,0,/,/,/
O=C(c1ccc(-c2ccccc2Cl)o1)N1CCN(S(=O)(=O)c2cccs2)CC1,/,0,/,2,/
CCCCc1cn([C@@H](CCCCN)C(=O)N2CCNCC2)nn1,0,0,-1,-29*,-4
CCOC(=O)/C(C#N)=C1/C=C(C)c2ccccc2N1,91*,0,44,4,4
Fc1ccc(NC(=S)N2CCN(c3cccc(C(F)(F)F)c3)CC2)cc1,1,-1,3,-2,27*
CCN1C(=O)/C(=C\c2cccs2)C(C(=O)OC)=C1C,-2,1,-1,-78*,2
CC(=O)C[C@@H]1OC[C@H](Cc2ccccc2)N1S(=O)(=O)c1ccc(C)cc1,/,0,/,/,/
O=C(O)c1cc(O)c2c(c1)C(=O)c1cccc(O)c1C2=O,-235,2,-40,-28*,-18
N#Cc1ccc(-c2cccnc2)nc1SCC(N)=O,1,0,3,-4,-1
CCCCCNc1nc2sc3c(c2c(=O)n1-c1cccc(Cl)c1)CCN(C)C3,103*,0,44,/,44*
O=C(NCC(=O)N(c1ccccc1)C(C(=O)NC1CCCCC1)c1cccnc1)c1ccco1 (configuration not stated),/,0,/,-2,0
Cc1ccc(SCC(=O)NCC2COc3ccccc3O2)cc1 (configuration not stated),/,-1,/,/,/
CCn1nc(NC(=O)c2ccco2)c2cc3cc(C)ccc3nc21,84*,0,39,1,54*
CC(=O)N1c2ccc(S(=O)(=O)N3CCC(C(=O)Nc4cccc(C)c4)CC3)cc2CC1C (configuration not stated),/,1,/,5,2
Cc1[nH]c2ccccc2c1/C=C/c1nc2ccccc2c(=O)[nH]1,39,-45,18,-2,34*
O=C1CS/C(=N\N=C\c2ccco2)N1c1ccccc1,-6,-1,11,1,-1
CCOC(=O)c1c(-c2ccc(C)s2)csc1N,-2,0,10,1,24*
O=C(COc1ccc2c3c(c(=O)oc2c1)CCC3)N1CCCCC1,/,0,/,-2,4
N#Cc1c(-c2ccco2)cc(-c2ccccc2)[nH]c1=O,-76,9,-203,-7,-3
COc1ccc(NC(=O)C(C)N2CCN(C)CC2)cc1 (configuration not stated),/,0,/,1,1
CCOC(=O)c1c[nH]c2nc(C)ccc2c1=O,30,-13,7,-47*,24*
O=C1CCCC(O)=C1N=Nc1ccc2c(c1)OCO2,-21,0,-10,7,-2
Cc1ccc(NC(=O)Cc2cccc(OC(F)(F)F)c2)c(S(=O)(=O)N2CCOCC2)c1,/,0,/,/,/
COC(=O)c1c(NC(=O)C(C)(C)C)sc2c1CCN(Cc1ccccc1)C2,/,0,/,5,32*
COc1ccc(C2C3=C(CC(C)(C)CC3=O)Nc3n[nH]c(C)c32)cc1 (configuration not stated),0,9,-1,-1,6
Cc1ccc(C2=N/C(=C\N(C)C)C(=O)O2)cc1,-1,0,0,-1,17*
